Data as given in paper PMC3961502 (The Journal of investigative dermatology, 2013).

Columns and labels:
Format in all cases: cell-based, human
[1] = tested on: MCF-7 cells expressing GFP-PDGFR-β; assay: PDGFR-GFP / TR-dextran co-localization; conditions: MCF-7 pre-incubated with 80 µM dynasore 1 h, then 1 nM PDGF-BB
How it was run: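 MCF-7 cells expressing GFP-PDGFR-β were pre-incubated 1 h with 80 µM dynasore in serum-free DMEM. They then received TR-dextran plus 1 nM PDGF-BB ± 10 µM peptide in HBSS for 15 min and were imaged by confocal microscopy. Both channel thresholds were set at 70, and >100 cells were scored per condition. Co-localization index = yellow pixels / (yellow + green pixels).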

PDGFR-β = assay: PDGFR signaling by Western blot; conditions: AHDF preincubated 1 h with 80 µM dynasore, 1 nM PDGF-BB in HBSS (Figure S9)
How it was run: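 AHDF primary dermal fibroblasts (passage 8–12, grown in DMEM/10% FBS) were stimulated with 1 nM PDGF-BB ± 10 µM peptide in HBSS. Cells were lysed in Tris pH 7.5 buffer with phosphatase and protease inhibitors, sonicated and boiled. Equal protein was run on 10% SDS-PAGE and blotted to nitrocellulose, blocked in 2% BSA/TBST, and probed overnight at 4°C. Detection used HRP-secondary chemiluminescence, with signal intensity quantified.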

AHDF [2] = assay: cell morphology by phase contrast microscopy under nutrient deprivation; conditions: AHDF in HBSS 3 days; 1 nM PDGF, 10 µM P12
AHDF [3] = assay: TUNEL apoptosis assay under nutrient deprivation; conditions: AHDF in HBSS, 3 days of starvation; 1 nM PDGF, 10 µM P12; >800 cells counted, n=6, mean

Compound | PDGF-BB-stimulated internalization of PDGFR-GFP under dynamin inhibition [1] | PDGF-BB stimulated p-Akt signal in the presence of dynasore (PDGFR-β) | cell morphology (AHDF [2]) | apoptosis, %TUNEL+ (TUNEL positive/DAPI positive) (AHDF [3]) [%]
O=C(N/N=C/c1ccc(O)c(O)c1)c1cc2ccccc2cc1O [dynasore] | minimal internalization | inhibition |  | 
PDGF-BB: platelet-derived growth factor BB, purchased from Invitrogen |  |  | rounded or shriveled | 30
